Reference: ChEMBL document CHEMBL4613274, “Chimeric Peptidomimetics of SOCS 3 Able to Interact with JAK2 as Anti-inflammatory Compounds” (ACS Med Chem Lett, 2020)
Active and inactive are the calls of the source. No cut-off for these calls is given here. Square brackets hold non-standard residues; d marks the D form. Peptide text beside a SMILES is read from it. βAla = NCCC(=O)O

Key:
[1] = Stability of compound in FBS assessed as residual concentration at 80 uM incubated for 2 hrs by RP-HPLC analysis; format: physicochemical; conditions: cattle, fetal bovine serum (FBS); read-out: Stability
How it was run: (§1)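 Pure peptides incubated in fetal bovine serum; decrease of chromatographic peak area followed over time, expressed as area percentage remaining.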

[2] = Drug distribution in cytoplasm of mouse VSMC measured after 2 hrs by confocal microscopy; format: ADME, subcellular; conditions: in vitro
How it was run: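 Primary murine vascular smooth muscle cells exposed to fluorescent (TAMRA-labeled), Tat 48–60-conjugated peptides; uptake and subcellular distribution imaged by confocal microscopy after 2 h.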

[3] = molecular target: Signal transducer and activator of transcription 3 (Mus musculus) (UniProt P42227); assay: Inhibition of IFNgamma and IL6 induced STAT3 activation in mouse VSMC cells assessed as decrease in STAT3 phosphorylation at 5 uM pretreated for 90 mins using TAMRA-conjugated peptide followed by IFNgamma and IL6 stimulation for 1 hr by DAPI staining based immunofluorescence assay relative to control; format: cell-based
How it was run: (§2)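 Primary mouse VSMCs stimulated with IFNγ+IL-6 with or without TAMRA-labeled peptide 5 μM; immunofluorescence for phospho-STAT3 with DAPI nuclear counterstain, confocal imaging. P-STAT3 fluorescence intensity given as percentage, mean ± SEM, n = 3 independent experiments.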

[4] = molecular target: Signal transducer and activator of transcription 3 (Mus musculus) (UniProt P42227); assay: Inhibition of IFNgamma and IL6 induced STAT3 nuclear translocation in mouse VSMC cells at 5 uM pretreated for 90 mins using TAMRA-conjugated peptide followed by IFNgamma and IL6 stimulation for 1 hr by DAPI staining based immunofluorescence assay relative to control; format: cell-based; how it was run: as §2
[5] = system: RAW264.7; assay: Antiinflammatory activity against mouse RAW264.7 cells assessed as reduction in IFNgamma and IL6-induced mRNA expression of Cxcl10 at […] pretreated for 90 mind followed by IFNgamma and IL6 stimulation for 1 hr by Trizol reagent based RT-PCR analysis; format: functional, cell-based
How it was run: (§3)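 RAW264.7 murine macrophage-like cells; peptides (conjugated to HIV Tat 48–60 for cell entry) or Ala/Arg negative-control peptide at 12.5 μM, then IFNγ+IL-6 stimulation 1 h. Cxcl10, Ccl5 and Nox2 mRNA quantified by real-time PCR.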

[6] = system: RAW264.7; assay: Antiinflammatory activity against mouse RAW264.7 cells assessed as reduction in IFNgamma and IL6-induced mRNA expression of Ccl5 at […] pretreated for 90 mind followed by IFNgamma and IL6 stimulation for 1 hr by Trizol reagent based RT-PCR analysis; format: functional, cell-based; how it was run: as §3
[7] = system: RAW264.7; assay: Antioxidant activity against mouse RAW264.7 cells assessed as reduction in IFNgamma and IL6-induced mRNA expression of Nox2 at […] pretreated for 90 mind followed by IFNgamma and IL6 stimulation for 1 hr by Trizol reagent based RT-PCR analysis; format: functional, cell-based; how it was run: as §3
[8] = molecular target: Tyrosine-protein kinase JAK2 (Homo sapiens, UniProt O60674); assay: Binding affinity to human N-terminal His-tagged JAK2 catalytic domain (826 to 1132 end residues) at 25 degree C by microscale thermophoresis assay
How it was run: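 JAK2 catalytic domain binding by microscale thermophoresis; labeled target with 1:1 serial dilutions of peptide (14–16 samples) from stocks of ~404–409 μM in labeling buffer pH 7.5. Temperature-induced fluorescence change plotted versus peptide concentration; KD from fitting of binding isotherm.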

[9] = Stability of compound in FBS assessed as decrease in chromatographic peak at 80 uM incubated up to 4 hrs by RP-HPLC analysis; format: physicochemical; conditions: cattle; how it was run: as §1
[10] = Stability of compound in FBS assessed as drug degradation at 80 uM incubated for 2 hrs by RP-HPLC analysis; format: physicochemical; conditions: cattle, fetal bovine serum (FBS); read-out: Drug degradation; how it was run: as §1

Signal transducer and activator of transcription 3 (Mus musculus), sequence (P42227 whole entry): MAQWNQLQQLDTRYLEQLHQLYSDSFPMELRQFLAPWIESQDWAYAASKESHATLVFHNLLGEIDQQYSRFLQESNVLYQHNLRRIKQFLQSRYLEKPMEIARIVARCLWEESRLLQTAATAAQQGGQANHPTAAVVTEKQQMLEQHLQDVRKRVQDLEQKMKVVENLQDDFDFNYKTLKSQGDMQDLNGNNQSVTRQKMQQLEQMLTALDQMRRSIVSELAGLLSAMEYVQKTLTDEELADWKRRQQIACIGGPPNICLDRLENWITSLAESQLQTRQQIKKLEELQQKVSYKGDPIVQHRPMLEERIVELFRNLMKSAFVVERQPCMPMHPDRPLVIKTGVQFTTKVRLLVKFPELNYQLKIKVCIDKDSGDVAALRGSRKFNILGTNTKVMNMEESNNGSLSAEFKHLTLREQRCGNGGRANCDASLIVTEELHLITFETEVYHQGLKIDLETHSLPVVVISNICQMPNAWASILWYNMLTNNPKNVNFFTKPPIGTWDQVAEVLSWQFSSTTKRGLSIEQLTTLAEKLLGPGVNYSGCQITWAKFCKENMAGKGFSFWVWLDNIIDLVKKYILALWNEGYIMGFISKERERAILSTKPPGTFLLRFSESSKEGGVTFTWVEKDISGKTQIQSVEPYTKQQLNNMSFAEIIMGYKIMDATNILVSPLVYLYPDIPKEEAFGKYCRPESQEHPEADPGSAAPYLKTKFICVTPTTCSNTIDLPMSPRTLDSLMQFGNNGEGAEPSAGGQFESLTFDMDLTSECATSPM
Tyrosine-protein kinase JAK2, sequence (O60674 whole entry, the tested form may be a part): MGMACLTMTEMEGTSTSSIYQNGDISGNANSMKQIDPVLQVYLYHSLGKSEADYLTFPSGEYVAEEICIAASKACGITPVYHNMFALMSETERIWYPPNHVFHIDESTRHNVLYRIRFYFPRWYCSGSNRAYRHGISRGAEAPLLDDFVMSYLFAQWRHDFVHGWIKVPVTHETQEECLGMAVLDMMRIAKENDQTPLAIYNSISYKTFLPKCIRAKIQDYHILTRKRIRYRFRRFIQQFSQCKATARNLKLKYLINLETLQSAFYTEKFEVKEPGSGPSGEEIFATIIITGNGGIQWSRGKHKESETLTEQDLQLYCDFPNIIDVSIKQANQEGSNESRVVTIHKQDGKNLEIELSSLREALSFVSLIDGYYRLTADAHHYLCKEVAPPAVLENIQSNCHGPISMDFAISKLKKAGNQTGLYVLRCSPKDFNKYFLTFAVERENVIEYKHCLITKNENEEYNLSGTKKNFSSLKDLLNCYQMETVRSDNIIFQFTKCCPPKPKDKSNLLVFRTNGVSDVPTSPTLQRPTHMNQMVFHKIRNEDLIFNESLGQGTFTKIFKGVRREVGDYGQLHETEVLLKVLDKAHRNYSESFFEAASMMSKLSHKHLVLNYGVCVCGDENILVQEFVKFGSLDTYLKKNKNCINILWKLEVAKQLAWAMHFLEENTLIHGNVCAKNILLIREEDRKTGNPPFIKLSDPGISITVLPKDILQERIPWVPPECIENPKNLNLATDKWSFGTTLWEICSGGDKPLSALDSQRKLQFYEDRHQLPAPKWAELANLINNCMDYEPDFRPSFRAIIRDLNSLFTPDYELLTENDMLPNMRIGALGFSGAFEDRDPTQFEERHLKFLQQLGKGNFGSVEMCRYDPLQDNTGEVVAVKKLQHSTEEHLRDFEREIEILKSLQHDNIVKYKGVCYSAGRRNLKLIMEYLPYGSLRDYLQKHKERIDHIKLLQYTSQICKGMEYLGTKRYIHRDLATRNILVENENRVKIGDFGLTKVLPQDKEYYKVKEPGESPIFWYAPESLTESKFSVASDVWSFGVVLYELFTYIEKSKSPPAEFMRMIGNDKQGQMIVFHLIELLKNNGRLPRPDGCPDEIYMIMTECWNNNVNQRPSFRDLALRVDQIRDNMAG

Row | Compound | remaining at 2 h, 80 µM [1] [%] | Drug uptake [2] | inhibition [3] [%] | inhibition [4] | Activity [8] | Kd [8] [µM] | Stability [9] | metabolised at 2 h, 80 µM [10] [%] | Activity [5] | Activity [6] | Activity [7]
1 | CC(=O)N[C@@H](CC(C)C)C(=O)N[C@@H](CCCCN)C(=O)N[C@H](C(=O)N[C@@H](Cc1ccccc1)C(=O)N[C@@H](CO)C(=O)N[C@@H](CO)C(=O)N[C@@H](CCCCN)C(=O)N[C@@H](CO)C(=O)N[C@@H](CCC(=O)O)C(=O)N[C@@H](Cc1ccc(O)cc1)C(=O)N[C@@H](CCC(N)=O)C(=O)N[C@@H](CC(C)C)C(=O)N[C@H](C(=O)N[C@H](C(=O)N[C@@H](CC(N)=O)C(=O)N[C@@H](C)C(=O)N[C@H](C(=O)N[C@@H](CCCNC(=N)N)C(=O)N[C@@H](CCCCN)C(=O)N[C@@H](CC(C)C)C(=O)N[C@@H](CCC(N)=O)C(=O)N[C@@H](CCC(=O)O)C(=O)N[C@@H](CO)C(=O)NCC(N)=O)C(C)C)C(C)C)C(C)C)[C@@H](C)O | 40 | Active | 65 | Active |  |  |  |  | Active | Active | Active
2 | Ac-FSSKSEYQLVVNAVRKLQESGFYWSAVT-NH2 |  |  |  |  | Dose-dependent effect |  | Stable | 100 |  |  | 
3 | Ac-VVNAVRKLQESGFYWSAVT-NH2 |  |  |  |  | Dose-dependent effect |  | Stable |  |  |  | 

Now from value to compound, other results behind:

Row | remaining at 2 h, 80 µM [1] [%] | Drug uptake [2] | inhibition [3] [%] | inhibition [4] | Activity [8] | Kd [8] [µM] | Stability [9] | metabolised at 2 h, 80 µM [10] [%] | Compound | Activity [5] | Activity [6] | Activity [7]
4 | 70 | Active | 65 | Active | Dose-dependent effect | 11 | Stable |  | CC(=O)N[C@@H](CCCCN)C(=O)NCCC(=O)N[C@@H](Cc1ccccc1)C(=O)N[C@@H](CO)C(=O)N[C@@H](CO)C(=O)N[C@@H](CCCCN)C(=O)N[C@@H](CO)C(=O)N[C@@H](CCC(=O)O)C(=O)N[C@@H](Cc1ccc(O)cc1)C(=O)N[C@@H](CCC(N)=O)C(=O)N[C@@H](CC(C)C)C(=O)NCCC(=O)NCCC(=O)N[C@@H](Cc1ccccc1)C(=O)N[C@@H](Cc1ccc(O)cc1)C(=O)N[C@@H](Cc1c[nH]c2ccccc12)C(=O)N[C@@H](CO)C(=O)N[C@@H](C)C(=O)N[C@H](C(=O)N[C@H](C(N)=O)[C@@H](C)O)C(C)C (Ac-K[βAla]FSSKSEYQL[βAla][βAla]FYWSAVT-NH2) | Active | Active | Active
5 |  |  |  | inactive |  |  |  |  | Ac-AAARAAARAAARAAARAAARAAAA-NH2 | inactive | inactive | inactive
